Measured values reported in ChEMBL document CHEMBL4837218, “Synthesis and in vitro antitumour activity of 4(R)-methyl-3-O-phosphonomethyl-α-l-threose nucleosides” (Eur J Med Chem, 2021).

Columns and labels:
[1] = tested on: HeLa; assay: Anticancer activity against human HeLa cells assessed as inhibition of cell growth measured after 72 hrs by MTT assay; assay type: functional, cell-based
Procedure, shortened: (§1)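 Cells seeded at 3000 exponentially growing cells/well and incubated 12 h at 37 °C. Medium then replaced with fresh medium containing graded compound concentrations for 72 h; 5-FU positive control. MTT (5 mg/mL solution) added for 4 h, formazan dissolved in DMSO, absorbance read at 570 nm (reference 630 nm). Relative percentage inhibition of viable cells calculated; IC50 reported as mean ± standard deviation.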

[2] = tested on: MCF7; assay: Anticancer activity against human MCF7 cells assessed as inhibition of cell growth measured after 72 hrs by MTT assay; assay type: functional, cell-based; details: MCF7, 72 h; procedure, shortened: as §1
[3] = tested on: MGC-803; assay: Anticancer activity against human MGC-803 cells assessed as inhibition of cell growth measured after 72 hrs by MTT assay; assay type: functional, cell-based; details: MGC-803, 72 h; procedure, shortened: as §1
[4] = tested on: Human immunodeficiency virus 1; assay: Anti-HIV activity against HIV-1 3B infected in human MT4 cells assessed as protection against virus-induced cytopathicity measured after 5 days by MTT assay; assay type: functional, organism-based; details: Human immunodeficiency virus 1, 3B, MT4, 120 h

Structure (SMILES): C[C@H]1O[C@@H](n2cc(F)c(=O)[nH]c2=O)[C@H](O)[C@H]1OCP(=O)(O)O
- IC50 [1]: > 16 µM
- IC50 [2]: > 16 µM
- IC50 [3]: > 16 µM

Structure (SMILES): C[C@H]1O[C@@H](n2ccc(=O)[nH]c2=O)[C@H](O)[C@H]1OCP(=O)(O)O
- IC50 [1]: > 16 µM
- IC50 [2]: > 16 µM
- IC50 [3]: > 16 µM

Structure (SMILES): Cc1cn([C@@H]2O[C@H](C)[C@H](OCP(=O)(O)O)[C@H]2O)c(=O)[nH]c1=O
- IC50 [1]: > 16 µM
- IC50 [2]: > 16 µM
- IC50 [3]: > 16 µM

Structure (SMILES): Nc1ncnc2c1ncn2[C@H]1C[C@@H](OCP(=O)(O)O)CO1
- EC50 [4]: 2.5 µM

Structure (SMILES): C[C@H]1O[C@@H](n2cnc3c(N)ncnc32)[C@H](O)[C@H]1OCP(=O)(O)O
- IC50 [1]: > 16 µM
- IC50 [2]: > 16 µM
- IC50 [3]: > 16 µM

Structure (SMILES): C[C@H]1O[C@@H](n2ccc(N)nc2=O)[C@H](O)[C@H]1OCP(=O)(O)O
- IC50 [1]: > 16 µM
- IC50 [2]: > 16 µM
- IC50 [3]: > 16 µM

Structure (SMILES): C[C@H]1O[C@@H](n2cc(Cl)c(=O)[nH]c2=O)[C@H](O)[C@H]1OCP(=O)(O)O
- IC50 [1]: > 16 µM
- IC50 [2]: > 16 µM
- IC50 [3]: > 16 µM

Structure (SMILES): C[C@H]1O[C@@H](n2cc(F)c(N)nc2=O)[C@H](O)[C@H]1OCP(=O)(O)O
- IC50 [1]: > 16 µM
- IC50 [2]: > 16 µM
- IC50 [3]: > 16 µM

Structure (SMILES): Cc1cn([C@H]2C[C@@H](OCP(=O)(O)O)CO2)c(=O)[nH]c1=O
- EC50 [4]: 6.59 µM
